One block for each compound: values may come before it. The source made the active and inactive calls. The rule behind the calls is not given here.
Legend:
[1] = target: Histamine H3 receptor (Rattus norvegicus, UniProt Q9QYN8); test: Displacement of [3H]N-alpha-methylhistamine from rat histamine H3 receptor expressed in CHO cells; type: cell-based
[2] = Oral bioavailability in rat; type: ADME, organism-based; details: in vivo
In short: (§1)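 Rat PK study, dosed 1 mg/kg iv plus 10 or 5 mg/kg po. iv vehicle 3% DMSO, 30% solutol, 67% phosphate buffered saline; oral vehicle 50% Tween 80, 40% propylene carbonate, 10% propylene glycol.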

[3] = target: T1, Histamine H3 receptor (Homo sapiens, UniProt Q9Y5N1); test: Displacement of [3H]N-alpha-methylhistamine from human histamine H3 receptor expressed in CHO cells; type: cell-based
[4] = target: Voltage-gated inwardly rectifying potassium channel KCNH2 (Homo sapiens, UniProt Q12809); test: Inhibition of human ERG by patch clamp assay
[5] = system: Salmonella typhimurium; test: Genotoxicity against Salmonella Typhimurium TA1537 by Ames test in the absence of rat liver S9 fraction; type: toxicity, organism-based; details: salmonella enterica subsp. enterica serovar typhimurium
[6] = Genotoxicity against mouse lymphocytes by micronuclei test in the presence of rat liver S9 fraction; type: toxicity, Lymphocyte
[7] = Genotoxicity against mouse lymphocytes by micronuclei test in the absence of rat liver S9 fraction; type: toxicity, cell-based; details: lymphocyte
[8] = Half life in rat at 1 mg/kg, iv; type: ADME, organism-based; parameters: dose 1 mg/kg, route intravenous; details: in vivo; in short: as §1
[9] = Volume of distribution in rat at 1 mg/kg, iv; type: ADME, organism-based; parameters: dose 1 mg/kg, route intravenous; details: in vivo; in short: as §1
[10] = Clearance in rat at 1 mg/kg, iv; type: ADME, organism-based; parameters: dose 1 mg/kg, route intravenous; details: in vivo; in short: as §1
[11] = Cmax in rat at 10 mg/kg, po; type: ADME, organism-based; parameters: dose 10 mg/kg, route oral; details: in vivo; in short: as §1
[12] = Tmax in rat at 10 mg/kg, po; type: ADME, organism-based; parameters: dose 10 mg/kg, route oral; details: in vivo; in short: as §1
[13] = Oral bioavailability in rat at 10 mg/kg; type: ADME, organism-based; details: in vivo; in short: as §1
[14] = AUC in rat at 10 mg/kg, po; type: ADME, organism-based; parameters: dose 10 mg/kg, route oral; details: plasma; in short: as §1
[15] = Ratio of drug level in brain to plasma in rat at 10 mg/kg, ip after 6 hrs; type: ADME, organism-based; parameters: dose 10 mg/kg, route intraperitoneal; details: read-out: BPR
In short: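 Brain and plasma levels measured in rat 6 h after a 10 mg/kg ip dose; value is brain/plasma ratio.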

[16] = system: Rattus norvegicus; test: Inhibition of RAMH-induced water drinking in ip dosed rat dipsogenia model; type: functional
In short: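 Rat dipsogenia model: water drinking induced by H3 agonist R-alpha-methylhistamine; test article given ip beforehand; inhibition of drinking measured and ED50 (mg/kg) derived.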

[17] = system: Rattus norvegicus; test: Wake promoting activity in Sprague-Dawley rat EEG/EMG sleep-wake model assessed as slow-wave sleep onset time at 1 mg/kg, ip after 4 hrs (reference value: 34.9 +/- 5.1 mins); type: functional; details: route intraperitoneal
In short: (§2)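 Male Sprague Dawley rats surgically implanted for chronic EEG and EMG recording; test agent given ip, vehicle group as control; n = 6-7/group. […] Mean + SEM; Dunnett's test versus vehicle.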

[18] = system: Rattus norvegicus; test: Wake promoting activity in Sprague-Dawley rat EEG/EMG sleep-wake model assessed as slow-wave sleep onset time at 3 mg/kg, ip after 4 hrs (reference value: 34.9 +/- 5.1 mins); type: functional; details: route intraperitoneal; in short: as §2
[19] = system: Rattus norvegicus; test: Wake promoting activity in Sprague-Dawley rat EEG/EMG sleep-wake model assessed as increase in wake time at 10 mg/kg, ip after 4 hrs; type: functional; details: route intraperitoneal
In short: (§3)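 Male Sprague Dawley rats surgically implanted for chronic EEG/EMG recording; ip dosing during normal quiet period; cumulative wake time over 4 h post dose vs vehicle; n = 6-7/group, mean + SEM, Dunnett's test vs vehicle.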

[20] = system: Rattus norvegicus; test: Wake promoting activity in Sprague-Dawley rat EEG/EMG sleep-wake model assessed as increase in wake time at 30 mg/kg, ip after 4 hrs; type: functional; details: route intraperitoneal; in short: as §3
[21] = system: Rattus norvegicus; test: Wake promoting activity in Sprague-Dawley rat EEG/EMG sleep-wake model assessed as maximum cumulative wake time at 30 mg/kg, ip at 6 hrs; type: functional; details: route intraperitoneal
[22] = system: Rattus norvegicus; test: Wake promoting activity in Sprague-Dawley rat EEG/EMG sleep-wake model assessed as maximum cumulative wake time at 30 mg/kg, ip up to 17 hrs; type: functional, organism-based; parameters: dose 30 mg/kg
[23] = system: Rattus norvegicus; test: Wake promoting activity in Sprague-Dawley rat EEG/EMG sleep-wake model assessed as increase in wake time at 30 mg/kg, ip after 4 hrs relative to control; type: functional; details: route intraperitoneal; in short: as §2
[24] = system: Rattus norvegicus; test: Toxicity in Sprague-Dawley rat assessed as hypersomnolence at 1 to 30 mg/kg, ip after 4 hrs; type: organism-based; parameters: dose 1-30 mg/kg, route intraperitoneal; details: in vivo
[25] = Half life in human liver microsomes; type: ADME, Microsome
In short: (§4)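 Stability in liver microsomes from rat, dog or human; half-life (min) determined.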

[26] = Half life in rat liver microsomes; type: ADME, Microsome; in short: as §4
[27] = Half life in dog liver microsomes; type: ADME, Canis lupus familiaris, Microsome; in short: as §4
[28] = Inhibition of cytochrome P450; type: ADME
In short: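 CYP inhibition assessed against 5 CYP isoforms; IC50 determined.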

[29] = target: Histamine H1 receptor (Homo sapiens) (UniProt P35367); test: Inhibition of human histamine H1 receptor at 10 uM
In short: (§5)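 Selectivity screen against human H1, H2 and H4 receptors; percent inhibition at 10 µM.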

[30] = target: Histamine H2 receptor (Homo sapiens) (UniProt P25021); test: Inhibition of human histamine H2 receptor at 10 uM; in short: as §5
[31] = target: Histamine H4 receptor (Homo sapiens) (UniProt Q9H3N8); test: Inhibition of human histamine H4 receptor at 10 uM; in short: as §5
[32] = target: T1, Histamine H3 receptor; test: Inverse agonist activity at human histamine H3 histamine receptor by [35S]GTPgammaS binding assay; type: functional
In short: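 Functional assay measuring [35S]GTPγS binding at the human H3 receptor. Inverse agonist potency is reported as an EC50.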

[33] = Inhibition of alpha-adrenergic receptor at 10 uM
In short: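 Broad panel of 101 GPCRs, ion channels and enzymes; percent inhibition at 10 µM.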

[34] = Aqueous solubility of the compound at pH 2; type: physicochemical; details: buffer
In short: (§6)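 Water solubility measured at pH 2 and at pH 7.4, in […].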

[35] = Aqueous solubility of the compound at pH 7.4; type: physicochemical; details: buffer; in short: as §6
[36] = Apparent permeability of the compound across human Caco2 cells; type: ADME, cell-based; details: Caco-2
In short: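 Caco-2 monolayer permeability; apparent permeability (Papp, cm/s) reported.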

[37] = Plasma protein binding in rat; type: ADME, cell-free; details: read-out: PPB (converted)
In short: (§7)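 In vitro binding to plasma proteins of rat, dog and human; percent bound.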

[38] = Plasma protein binding in dog; type: ADME, cell-free, Canis lupus familiaris; details: read-out: PPB (converted); in short: as §7
[39] = Plasma protein binding in human; type: ADME, cell-free; details: read-out: PPB (converted); in short: as §7
[40] = system: Salmonella typhimurium; test: Genotoxicity against Salmonella Typhimurium TA98 by Ames test in the presence of rat liver S9 fraction; type: toxicity, organism-based; details: salmonella enterica subsp. enterica serovar typhimurium
[41] = system: Salmonella typhimurium; test: Genotoxicity against Salmonella Typhimurium TA100 by Ames test in the presence of rat liver S9 fraction; type: toxicity, organism-based; details: salmonella enterica subsp. enterica serovar typhimurium
[42] = system: Salmonella typhimurium; test: Genotoxicity against Salmonella Typhimurium TA102 by Ames test in the presence of rat liver S9 fraction; type: toxicity, organism-based; details: salmonella enterica subsp. enterica serovar typhimurium
[43] = system: Salmonella typhimurium; test: Genotoxicity against Salmonella Typhimurium TA1535 by Ames test in the presence of rat liver S9 fraction; type: toxicity, organism-based; details: salmonella enterica subsp. enterica serovar typhimurium
[44] = system: Salmonella typhimurium; test: Genotoxicity against Salmonella Typhimurium TA1537 by Ames test in the presence of rat liver S9 fraction; type: toxicity, organism-based; details: salmonella enterica subsp. enterica serovar typhimurium
[45] = system: Salmonella typhimurium; test: Genotoxicity against Salmonella Typhimurium TA98 by Ames test in the absence of rat liver S9 fraction; type: toxicity, organism-based; details: salmonella enterica subsp. enterica serovar typhimurium
[46] = system: Salmonella typhimurium; test: Genotoxicity against Salmonella Typhimurium TA100 by Ames test in the absence of rat liver S9 fraction; type: toxicity, organism-based; details: salmonella enterica subsp. enterica serovar typhimurium
[47] = system: Salmonella typhimurium; test: Genotoxicity against Salmonella Typhimurium TA102 by Ames test in the absence of rat liver S9 fraction; type: toxicity, organism-based; details: salmonella enterica subsp. enterica serovar typhimurium
[48] = system: Salmonella typhimurium; test: Genotoxicity against Salmonella Typhimurium TA1535 by Ames test in the absence of rat liver S9 fraction; type: toxicity, organism-based; details: salmonella enterica subsp. enterica serovar typhimurium

Chain of Histamine H3 receptor (Rattus norvegicus, UniProt Q9QYN8) (Q9QYN8 whole entry): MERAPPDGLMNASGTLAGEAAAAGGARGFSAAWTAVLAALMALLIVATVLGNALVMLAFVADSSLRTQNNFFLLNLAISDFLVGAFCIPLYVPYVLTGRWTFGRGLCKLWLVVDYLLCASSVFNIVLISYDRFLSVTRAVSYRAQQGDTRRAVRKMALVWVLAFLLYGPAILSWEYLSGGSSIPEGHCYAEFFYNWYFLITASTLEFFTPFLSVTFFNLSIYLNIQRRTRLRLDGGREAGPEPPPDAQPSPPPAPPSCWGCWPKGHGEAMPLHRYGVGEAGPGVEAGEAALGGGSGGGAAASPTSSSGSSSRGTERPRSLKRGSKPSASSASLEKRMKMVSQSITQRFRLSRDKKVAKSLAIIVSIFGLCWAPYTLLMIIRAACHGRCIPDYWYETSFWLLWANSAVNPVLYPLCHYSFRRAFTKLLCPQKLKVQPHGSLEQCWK
T1 sequence (Q9Y5N1 whole entry): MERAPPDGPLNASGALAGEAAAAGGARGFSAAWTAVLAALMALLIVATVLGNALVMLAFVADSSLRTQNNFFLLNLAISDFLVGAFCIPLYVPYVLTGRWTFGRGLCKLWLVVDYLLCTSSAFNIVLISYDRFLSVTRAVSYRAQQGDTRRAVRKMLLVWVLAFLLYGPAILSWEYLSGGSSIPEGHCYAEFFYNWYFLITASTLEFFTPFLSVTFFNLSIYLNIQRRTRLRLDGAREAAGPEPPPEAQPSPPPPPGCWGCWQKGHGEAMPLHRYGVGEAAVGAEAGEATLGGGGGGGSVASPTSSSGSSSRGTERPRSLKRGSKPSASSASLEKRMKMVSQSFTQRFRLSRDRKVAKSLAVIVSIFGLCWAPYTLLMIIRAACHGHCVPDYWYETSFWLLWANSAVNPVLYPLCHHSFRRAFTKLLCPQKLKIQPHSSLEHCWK
Chain of Voltage-gated inwardly rectifying potassium channel KCNH2 (Q12809 whole entry): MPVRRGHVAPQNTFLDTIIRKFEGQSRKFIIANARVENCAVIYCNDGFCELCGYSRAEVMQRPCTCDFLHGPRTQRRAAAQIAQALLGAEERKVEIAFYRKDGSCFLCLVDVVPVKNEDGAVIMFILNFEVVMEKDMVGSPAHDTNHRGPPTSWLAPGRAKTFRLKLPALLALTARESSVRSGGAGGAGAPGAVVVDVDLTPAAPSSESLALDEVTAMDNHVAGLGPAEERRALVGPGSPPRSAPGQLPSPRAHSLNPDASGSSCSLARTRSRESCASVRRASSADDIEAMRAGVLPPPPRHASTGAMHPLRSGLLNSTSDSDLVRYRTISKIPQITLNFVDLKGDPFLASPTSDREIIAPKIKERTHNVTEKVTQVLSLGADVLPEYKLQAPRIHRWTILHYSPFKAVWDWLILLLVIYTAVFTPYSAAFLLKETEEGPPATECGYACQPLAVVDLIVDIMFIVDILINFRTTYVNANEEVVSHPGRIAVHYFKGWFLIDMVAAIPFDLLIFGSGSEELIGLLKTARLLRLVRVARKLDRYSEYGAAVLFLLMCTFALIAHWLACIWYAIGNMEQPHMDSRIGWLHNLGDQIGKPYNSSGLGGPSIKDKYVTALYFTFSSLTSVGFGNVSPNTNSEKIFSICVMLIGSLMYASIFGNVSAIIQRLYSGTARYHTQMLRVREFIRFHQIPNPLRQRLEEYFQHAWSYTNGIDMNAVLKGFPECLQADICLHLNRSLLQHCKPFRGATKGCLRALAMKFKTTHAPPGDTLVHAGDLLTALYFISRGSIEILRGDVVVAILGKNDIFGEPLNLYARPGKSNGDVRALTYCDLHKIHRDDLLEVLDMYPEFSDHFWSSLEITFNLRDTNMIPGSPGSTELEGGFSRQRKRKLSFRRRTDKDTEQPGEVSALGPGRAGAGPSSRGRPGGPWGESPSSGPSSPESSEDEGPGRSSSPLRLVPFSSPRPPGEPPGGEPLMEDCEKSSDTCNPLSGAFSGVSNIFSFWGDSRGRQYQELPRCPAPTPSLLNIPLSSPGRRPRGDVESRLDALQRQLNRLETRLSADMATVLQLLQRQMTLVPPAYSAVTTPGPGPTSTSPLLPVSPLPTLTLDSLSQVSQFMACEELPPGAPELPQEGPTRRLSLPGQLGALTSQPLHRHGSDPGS
Chain of Histamine H2 receptor (Homo sapiens) (P25021 whole entry): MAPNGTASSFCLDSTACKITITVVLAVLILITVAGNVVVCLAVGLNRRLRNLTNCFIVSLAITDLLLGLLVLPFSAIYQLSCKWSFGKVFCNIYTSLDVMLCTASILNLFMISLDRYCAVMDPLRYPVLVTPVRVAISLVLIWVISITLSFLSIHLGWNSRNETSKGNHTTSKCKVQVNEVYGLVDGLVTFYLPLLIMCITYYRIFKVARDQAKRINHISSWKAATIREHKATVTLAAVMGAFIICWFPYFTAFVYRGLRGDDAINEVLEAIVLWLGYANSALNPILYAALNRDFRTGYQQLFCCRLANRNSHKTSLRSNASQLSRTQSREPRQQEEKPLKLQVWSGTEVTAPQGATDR
Chain of Histamine H1 receptor (Homo sapiens) (P35367 whole entry): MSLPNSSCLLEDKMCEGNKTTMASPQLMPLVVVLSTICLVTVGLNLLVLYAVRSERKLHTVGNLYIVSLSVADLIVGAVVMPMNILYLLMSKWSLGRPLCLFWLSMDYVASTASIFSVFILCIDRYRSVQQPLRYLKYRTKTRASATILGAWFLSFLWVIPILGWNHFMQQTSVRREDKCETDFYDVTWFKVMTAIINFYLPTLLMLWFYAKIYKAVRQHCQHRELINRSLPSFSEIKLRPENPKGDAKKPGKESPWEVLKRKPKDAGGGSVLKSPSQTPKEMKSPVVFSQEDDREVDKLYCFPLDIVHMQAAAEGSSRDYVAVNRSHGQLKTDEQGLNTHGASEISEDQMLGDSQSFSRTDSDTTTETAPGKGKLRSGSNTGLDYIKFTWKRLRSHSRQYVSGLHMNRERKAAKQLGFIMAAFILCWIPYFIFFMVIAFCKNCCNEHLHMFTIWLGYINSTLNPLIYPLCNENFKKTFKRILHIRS

Compound: Cc1nn(-c2ccsc2)c(=O)cc1-c1ccc(OC2CCN(C3CCC3)CC2)cc1
- Ki [1]: 8 nM
- Ki [3]: 3 nM

Compound: O=c1cc(-c2ccc(OC3CCN(C4CCC4)CC3)nc2)cn[nH]1
- Ki [1]: 20 nM
- Ki [3]: 14 nM

Compound: C[C@@H]1CCCN1CCCOc1ccc(-c2cn[nH]c(=O)c2)cc1
- Vd [9]: 0.8 L/kg
- Cmax [11]: 446 ng/mL
- Tmax [12]: 2 h
- AUC [14]: 4210 ng·h/mL
- Kp at 6 h [15]: 1.8
- Ki [1]: 8.5 nM
- Ki [3]: 2.8 nM

Now those with a lower Ki [1], led by results:

- Ki [1]: 2 nM
- bioavailability [2]: 21%
- Ki [3]: 2 nM
Compound: O=c1cc(-c2ccc(OC3CCN(C4CCC4)CC3)cc2)cn[nH]1
- IC50 [4]: 2000 nM

- half-life [8]: 1.5 h
- Vd [9]: 3.4 L/kg
- clearance [10]: 25 mL/min/kg
- Cmax [11]: 673 ng/mL
- Tmax [12]: 1 h
- bioavailability [13]: 68%
- AUC [14]: 4870 ng·h/mL
- Kp at 6 h [15]: 2.3
- Ki [1]: 6 nM
- Ki [3]: 5 nM
- half-life [25]: > 0.667 h
- half-life [26]: > 0.667 h
- half-life [27]: > 0.667 h
- IC50 [28]: > 30000 nM
- inhibition [29]: < 20%
- inhibition [30]: < 20%
- inhibition [31]: < 20%
- EC50 [32]: 1.1 nM
- inhibition [33]: > 50%
- solubility [34]: > 140 µg/mL
- solubility [35]: > 140 µg/mL
- Papp [36]: 14.9 ×10⁻⁶ cm/s
- fraction unbound [37]: 0.46
- fraction unbound [38]: 0.57
- fraction unbound [39]: 0.42
Compound: Cc1n[nH]c(=O)cc1-c1ccc(OC2CCN(C3CCC3)CC2)cc1
- Activity [5]: Non-toxic
- Activity [6]: Non-toxic
- Activity [7]: Non-toxic
- ED50 [16]: 0.02 mg/kg
- Time [17]: 35.3 min
- Time [18]: 45 min
- Time [19]: 167 min
- Time [20]: 226 min
- Time [21]: 163 min
- Activity [22]: Active
- Activity [23]: 178%
- Activity [24]: Non-toxic
- IC50 [4]: 7000 nM
- Activity [40]: Non-toxic
- Activity [41]: Non-toxic
- Activity [42]: Non-toxic
- Activity [43]: Non-toxic
- Activity [44]: Non-toxic
- Activity [45]: Non-toxic
- Activity [46]: Non-toxic
- Activity [47]: Non-toxic
- Activity [48]: Non-toxic

Reference: ChEMBL document CHEMBL1944524, “Synthesis and structure-activity relationship of 5-pyridazin-3-one phenoxypiperidines as potent, selective histamine H(3) receptor inverse agonists” (Bioorg Med Chem Lett, 2012)
